The values that follow come from paper PMC3144758 (Bioorganic chemistry, 2010).

This assay has as its target Tip60 (Homo sapiens, UniProt Q92993). Kind of assay: Radioactive HAT inhibition assay, Tip60. Format: biochemical. The method, boiled down:
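Recombinant Tip60 acetylates H4 N-terminal 20-mer peptide (100 μM) using [14C]acetyl-CoA (10 μM) at varied DMSO levels, 30 °C, in 50 mM HEPES pH 8.0, 0.1 mM EDTA, 50 μg/mL BSA, 1 mM DTT. Enzyme added after 5 min equilibration. Initial rates measured (<10% substrate consumed) by P81 filter binding, bicarbonate washes and scintillation. Readouts are fractional activity retained and IC50 (50% activity blocked). Runs at least twice.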

Chain of Tip60 (Q92993 whole entry): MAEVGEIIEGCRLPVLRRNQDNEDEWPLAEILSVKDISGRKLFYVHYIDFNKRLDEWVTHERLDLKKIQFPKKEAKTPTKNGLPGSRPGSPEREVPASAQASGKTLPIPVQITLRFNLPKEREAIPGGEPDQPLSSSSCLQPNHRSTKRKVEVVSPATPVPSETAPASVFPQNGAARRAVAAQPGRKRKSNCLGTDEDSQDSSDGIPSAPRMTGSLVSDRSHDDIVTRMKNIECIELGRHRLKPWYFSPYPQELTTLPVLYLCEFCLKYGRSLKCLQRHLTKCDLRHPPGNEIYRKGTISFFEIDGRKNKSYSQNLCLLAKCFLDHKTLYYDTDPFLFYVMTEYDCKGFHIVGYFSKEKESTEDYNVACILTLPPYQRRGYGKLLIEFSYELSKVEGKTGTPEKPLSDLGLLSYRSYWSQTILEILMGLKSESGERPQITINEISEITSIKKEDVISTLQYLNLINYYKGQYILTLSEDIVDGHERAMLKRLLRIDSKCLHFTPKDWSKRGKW

Turning to `C[S+](C)[O-]` [DMSO], the “IC50 of DMSO on Tip60 activity” value (DMSO (v/v), H4-20 100 μM, [14C]acetyl-CoA 10 μM) is on record as 37%. Also, the “Retained activity of Tip60” value (at 30% of DMSO) worked out at 90%.
